The record followed here is ChEMBL document CHEMBL3758148, “4-Phenylpyridin-2-one Derivatives: A Novel Class of Positive Allosteric Modulator of the M1 Muscarinic Acetylcholine Receptor” (J Med Chem, 2016).

Structures are written as SMILES. Active and inactive are the calls of the source. The rule behind the calls is not given here.

For assay [1], the target named is T1, Muscarinic acetylcholine receptor M1 (Homo sapiens) (UniProt P11229).
T1 sequence (whole entry): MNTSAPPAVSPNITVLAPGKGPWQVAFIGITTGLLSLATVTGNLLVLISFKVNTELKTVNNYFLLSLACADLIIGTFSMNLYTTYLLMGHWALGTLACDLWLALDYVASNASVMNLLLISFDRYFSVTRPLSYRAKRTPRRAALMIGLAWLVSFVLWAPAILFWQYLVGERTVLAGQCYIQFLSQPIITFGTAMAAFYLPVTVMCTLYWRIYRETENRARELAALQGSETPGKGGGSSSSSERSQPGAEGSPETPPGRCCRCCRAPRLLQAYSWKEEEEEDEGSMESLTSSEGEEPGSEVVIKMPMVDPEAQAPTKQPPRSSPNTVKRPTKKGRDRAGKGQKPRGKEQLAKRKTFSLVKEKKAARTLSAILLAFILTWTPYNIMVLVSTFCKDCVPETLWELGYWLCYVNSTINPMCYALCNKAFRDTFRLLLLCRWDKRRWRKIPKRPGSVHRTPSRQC
As to the kind of experiment: Displacement of [3H]NMS from human muscarinic M1 receptor expressed in CHO Flp-In cells after 1 hr by microbeta liquid scintillation counting-based radioligand binding assay. It is filed as cell-based. Put shortly:
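Intact adherent Flp-In CHO cells expressing hM1 (10⁴ cells/well), incubated with 0.2 nM [3H]NMS, varying ACh and modulator in HEPES-buffered saline pH 7.4 for 1 h at 37 °C. Washed with ice-cold 0.9% NaCl, then scintillation counted. Fitted to an allosteric ternary complex model with [3H]NMS KA 0.2 nM. Mean ± SEM, ≥3 experiments in duplicate.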

Assay [2] has as its target T1, Muscarinic acetylcholine receptor M1 (Homo sapiens). In words: Positive allosteric modulation of human muscarinic M1 receptor expressed in CHO Flp-In cells assessed as functional cooperativity with acetylcholine measured as IP1 accumulation upto 30 uM after 1 hr by HTRF method. It is filed as cell-based. Summed up:
(§1)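 Suspended Flp-In CHO cells stably expressing hM1, stimulated at 10⁶ cells/ml in HEPES buffer with 50 mM LiCl, pH 7.4, using increasing ACh with or without increasing modulator, 1 h at 37 °C, 5% CO2. IP1 read by HTRF (665/590 nm ratio). Curves fitted globally to the operational model of allosterism, with KB fixed from binding. Mean ± SEM, ≥3 experiments in duplicate.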
Background: Time-resolved FRET reads energy transfer from a long-lived donor to a nearby acceptor.

The target is the same in assay [3]. As to the kind of experiment: Positive allosteric modulation of human muscarinic M1 receptor expressed in CHO Flp-In cells assessed as functional cooperativity with acetylcholine measured as IP1 accumulation after 1 hr by HTRF method. The format is cell-based. Summed up:
as §1

Assay [4] has the same target. In words: Allosteric agonist activity at human muscarinic M1 receptor expressed in CHO Flp-In cells assessed as intrinsic activity measured as IP1 accumulation after 1 hr by HTRF method. It is filed as functional, cell-based. Summed up:
as §1

For the compound `O=c1cc(-c2ccccc2OCc2ccc(-c3cnn(Cc4ccccc4)c3)cc2)ccn1[C@H]1CCCC[C@@H]1O` (racemic), in assay [1], the Kb was 21 µM and the pKb – broadly, the negative decadic logarithm of the Kb, by convention in mol/L – stood at 4.68. In addition, the result in assay [2] was inactive.
The corresponding values for `O=c1cc(-c2ccccc2NCc2ccc(-c3ccccc3)cc2)ccn1[C@H]1CCCC[C@@H]1O` (racemic) are 69 µM, 4.16 and “inactive”.
Taken in the same sequence, the figures for `O=c1cc(-c2ccccc2OCc2ccc(Br)cc2)ccn1[C@H]1CCCC[C@@H]1O` (racemic) were 58 µM, 4.24 and “inactive”.
Taken in the same sequence, the figures for `O=c1cc(-c2ccccc2OCc2ccccc2C(F)(F)F)ccn1[C@H]1CCCC[C@@H]1O` (racemic) were 33 µM, 4.48 and “inactive”.
`COc1ccccc1COc1ccccc1-c1ccn([C@H]2CCCC[C@@H]2O)c(=O)c1` (racemic): in assay [1], the Kb was found to be 30 µM and the pKb is 4.53. Besides, in assay [2], the outcome was inactive.
Taken in the same sequence, the figures for `O=c1cc(-c2ccccc2OCc2ccc(Br)cc2F)ccn1[C@H]1CCCC[C@@H]1O` (racemic) were 18 µM, 4.75 and “inactive”.
On to `Nc1ccccc1-c1ccn([C@H]2CCCC[C@@H]2O)c(=O)c1` (racemic), for which the pKb in assay [1] was 3.86. Moreover, the result in assay [2] was inactive.
In assay [1], `N#Cc1ccccc1COc1ccccc1-c1ccn([C@H]2CCCC[C@@H]2O)c(=O)c1` (racemic) came in with a Kb of 42 µM and a pKb of 4.38. Also, in assay [2], the outcome was inactive.
Consider `O=c1cc(-c2ccccc2NCc2ccc(-c3ccncc3)cc2)ccn1[C@H]1CCCC[C@@H]1O` (racemic), for which, in assay [1], the Kb was found to be 9.3 µM and the pKb was 5.03. The outcome in assay [2] was inactive.
For the compound `O=c1cc(-c2ccccc2OCc2ccc(-c3cnn(CC4CCCCC4)c3)cc2)ccn1[C@H]1CCCC[C@@H]1O` (racemic), in assay [1], the Kb turned out to be 30 µM and the pKb worked out at 4.52. Further, the outcome in assay [2] was inactive.
For the compound `O=c1cc(-c2ccccc2OCc2ccc(-c3ccccc3)cc2)ccn1[C@H]1CCCC[C@@H]1O` (racemic), in assay [1], the Kb turned out to be 10 µM and the pKb came out at 4.99. Further, the log(activity) in assay [3] worked out at 1.09. In assay [4], the Intrinsic activity was 1.38 and the log(IA) is 0.14.
`O=c1cc(-c2ccccc2NCc2ccc(-c3cccnc3)cc2)ccn1[C@H]1CCCC[C@@H]1O` (racemic): in assay [1], the Kb worked out at 21 µM and the pKb amounted to 4.67. Also, the log(activity) in assay [3] was found to be 0.47. In addition, in assay [4], the Intrinsic activity was 0.74 and the log(IA) was -0.13.
Consider `O=c1cc(-c2ccccc2OCc2ccccc2F)ccn1[C@H]1CCCC[C@@H]1O` (racemic), for which, in assay [1], the Kb was determined as 30 µM and the negative-log Kb (pKb) turned out to be 4.52. The log(activity) in assay [3] turned out to be 0.62. For the same compound, in assay [4], the Intrinsic activity was 0.44 and the log(IA) was -0.36.
The corresponding values for `O=c1cc(-c2ccccc2OCc2ccc(-c3cnn(CCO)c3)cc2)ccn1[C@H]1CCCC[C@@H]1O` (racemic) are 37 µM, 4.43, 2.49, 0.77 and -0.11.
In the case of `O=c1cc(-c2ccccc2OCc2ccc(Oc3ccccc3)cc2)ccn1[C@H]1CCCC[C@@H]1O` (racemic), in assay [1], the Kb stood at 19 µM and the pKb came to 4.71. Besides, in assay [2], the outcome was inactive.
In assay [1], `CC(C)n1cc(-c2ccc(COc3ccccc3-c3ccn([C@H]4CCCC[C@@H]4O)c(=O)c3)cc2)cn1` (racemic) showed a Kb of 27 µM and a pKb of 4.57. Also, the log(activity) in assay [3] came out at 1.93. Further, in assay [4], the Intrinsic activity turned out to be 0.47 and the log(IA) was -0.33.
Taken in the same sequence, the figures for `O=c1cc(-c2ccccc2OCc2ccc(-c3cccnc3)cc2)ccn1[C@H]1CCCC[C@@H]1O` (racemic) were 19 µM, 4.72, 1.29, 0.38 and -0.42.
The corresponding values for `N#Cc1ccc(COc2ccccc2-c2ccn([C@H]3CCCC[C@@H]3O)c(=O)c2)cc1` (racemic) are 14 µM, 4.85, 0.49, 0.19 and -0.73.
Take `NC(=O)c1cccc(COc2ccccc2-c2ccn([C@H]3CCCC[C@@H]3O)c(=O)c2)c1` (racemic): in assay [1], the Kb worked out at 91 µM and the pKb was 4.04. The log(activity) in assay [3] is 0.87. For the same compound, in assay [4], the log(IA) is -3.
In assay [1], `O=c1cc(-c2ccccc2NCc2ccc(Br)cc2)ccn1[C@H]1CCCC[C@@H]1O` (racemic) registered a Kb of 45 µM and a pKb of 4.35. In addition, the result in assay [2] was inactive.
`COc1cccc(COc2ccccc2-c2ccn([C@H]3CCCC[C@@H]3O)c(=O)c2)c1` (racemic): in assay [1], the Kb worked out at 65 µM and the pKb turned out to be 4.19. In addition, the log(activity) in assay [3] came to 0.84. In assay [4], the Intrinsic activity worked out at 1.45 and the log(IA) was 0.16.
Taken in the same sequence, the figures for `Cn1cc(-c2ccc(COc3ccccc3-c3cc(=O)n([C@H]4CCCC[C@@H]4O)cn3)cc2)cn1` (racemic) were 13 µM, 4.88, 2.75, 2.51 and 0.4.
In assay [1], `CCn1cc(-c2ccc(COc3ccccc3-c3ccn([C@H]4CCCC[C@@H]4O)c(=O)c3)cc2)cn1` (racemic) gave a Kb of 41 µM and a pKb of 4.38. Besides, the log(activity) in assay [3] came to 2.26. Moreover, in assay [4], the Intrinsic activity came out at 0.89 and the log(IA) is -0.05.
Turning to `O=c1cc(-c2ccccc2O)ccn1[C@H]1CCCC[C@@H]1O` (racemic), in assay [1], the Kb is 79 µM and the pKb was 4.1. The outcome in assay [2] was inactive.
Take `O=c1cc(-c2ccccc2OCc2ccc(C(F)(F)F)cc2)ccn1[C@H]1CCCC[C@@H]1O` (racemic): in assay [1], the Kb is 36 µM and the pKb was 4.44. The log(activity) in assay [3] came to 0.4. Also, in assay [4], the Intrinsic activity came to 0.77 and the log(IA) was -0.11.
As to `O=c1cc(-c2ccccc2OCc2ccc(-c3cnn(CC4CC4)c3)cc2)ccn1[C@H]1CCCC[C@@H]1O` (racemic), in assay [1], the Kb was 7 µM and the pKb was 5.13. For the same compound, in assay [3], the log(activity) turned out to be 0.58. The log(IA) in assay [4] was -3.
`O=c1cc(-c2ccccc2NCc2ccc(-c3cncnc3)cc2)ccn1[C@H]1CCCC[C@@H]1O` (racemic) returned a pKb in assay [1] of 3.86. The log(activity) in assay [3] came out at 0.68. Also, in assay [4], the Intrinsic activity came out at 1.1 and the log(IA) was 0.04.
